Assay results from publication PMC4554820 (Bioorganic & medicinal chemistry, 2015).
“Also recorded” adds a separate entry of the source. Counter-ions that a name gives are not always drawn. Like-named read-outs stand apart in the source and are kept apart here.

Columns and labels:
GAPDH [1] = target: T1, GAPDH (Oryctolagus cuniculus, UniProt P46406); conditions: HPLC-HRMS, cited from earlier work; for Products, GAPDH tryptic peptide V233-R246: comparison/previous work
[2] = PBS buffer, pH = 7.6; cited from earlier work
[3] = assay type: physicochemical; conditions: for k (min^−1) in 1:1 MeOH : 0.1 N NaOH / k (min^−1) in 1:1 MeOH : PBS / t1/2 (min) in 1:1 MeOH : 0.1 N NaOH: decomposition; for k (min^−1) in 1:1 MeOH : PBS: 1:1 MeOH:PBS (100 mM, pH 7.4), room temperature
Outline: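 The test compound in MeOH (1 mL) was mixed with 1 mL of 100 mM PBS pH 7.4 or 0.1 M NaOH in a sealed cuvette at rt. Loss of absorbance at 667 nm was read every 15 min for 10 h. Rate constants and half-lives came from the exponential decay.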

GAPDH [4] = target: T1, GAPDH; test: Reversibility of GAPDH inhibition by DTT; assay type: biochemical; conditions: GAPDH incubated with compound 1 hr, then DTT (10 mM) 1 hr
[5] = Kinetic UV-vis decomposition in the presence of glutathione; assay type: physicochemical; conditions: PBS pH 7.4 + 2-fold GSH, room temperature
GAPDH [6] = target: T1, GAPDH; test: HPLC-HRMS assay of GAPDH modification; assay type: biochemical; conditions: incubated 1 hr rt, tryptic digestion
Outline: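 Lyophilised GAPDH dissolved in 100 mM PBS pH 7.4, concentration set by A280 (ε 14600 M⁻¹cm⁻¹). Protein 100 µM final with test compound 1 mM final (added from MeOH stock) in water, 1 h rt. Trypsin digest (20:1 ratio) at 37 °C for 17 h, then diluted to 10 µM peptide. C18 LC with 0.1% formic acid water/MeOH gradient (5–95% over 10 min). Orbitrap HRMS, positive ESI. No-compound control.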

[7] = system: porcine liver esterase (PLE); test: Kinetic UV-vis decomposition in the presence of porcine liver esterase; assay type: in vitro ADME; conditions: PBS buffer (3 % DMF) + PLE
[8] = system: human platelet activation induced by (ADP); test: Platelet activation inhibition; assay type: cell-based; conditions: for platelet activation inhibition: PRP, ADP 5 μM
[9] = system: human platelet aggregation induced by ADP; test: Platelet aggregation inhibition; assay type: cell-based; conditions: PRP, ADP 5 μM
Outline: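 Human PRP came from blood spun at 100 g for 10 min, and PPP from PRP spun at 4500 g for 10 min. PRP or PPP plus CaCl₂ (2 mM) went into wells. The test compound (100, 75, 50, 10 µM) was added for 20 min at rt, then ADP 5 µM. Light transmission was read every 20 s with double-orbital agitation and normalised to PPP = 100% and PRP = 0%.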

[10] = 1:1 MeOH:phosphate buffered saline, pH 7.4

T1 sequence (P46406 whole entry): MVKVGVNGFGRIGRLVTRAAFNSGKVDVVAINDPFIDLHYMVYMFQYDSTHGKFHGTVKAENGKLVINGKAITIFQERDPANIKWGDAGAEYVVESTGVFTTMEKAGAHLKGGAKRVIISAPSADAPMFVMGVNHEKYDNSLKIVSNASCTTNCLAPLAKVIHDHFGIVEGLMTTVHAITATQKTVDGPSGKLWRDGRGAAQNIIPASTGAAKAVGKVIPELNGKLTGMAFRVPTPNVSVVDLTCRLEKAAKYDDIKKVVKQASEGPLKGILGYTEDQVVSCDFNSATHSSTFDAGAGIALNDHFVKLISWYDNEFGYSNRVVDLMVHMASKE

Row | Compound | Products, GAPDH tryptic peptide V233-R246 (GAPDH [1]) | half-life at 30 mM [3, 10] | k (min^−1) in 1:1 MeOH : PBS [3] | % of GAPDH activity restored by the addition of DTT (GAPDH [4]) | k (min^−1) in PBS + 2-fold GSH [5] | t1/2 (min) in PBS + 2-fold GSH [5] | further results
1 | [Na+].[Na+].[O-][N+]([O-])=NO [AS, Angeli’s salt (Na2N2O3, AS)] | sulfinamide as a major product and sulfinic acid as a minor product; also recorded: Sulfinamide; RSONH2; also recorded: Sulfinic acid; RSOOH | – | – | – | – | – | Products, GAPDH tryptic peptide I144-K160 (GAPDH [1]; comparison): Internal disulfide; RSSR
2 | CC(=O)OC1(N=O)CCCCC1 [Compound 1, 1-nitrosocyclohexyl acetate] | sulfinic acid as a major product | – | – | – | – | – | –
3 | O=NC1(OC(=O)C(F)(F)F)CCCCC1 [Compound 2, 1-nitrosocyclohexyl trifluoroacetate] | sulfinamide as a major product and sulfinic acid as a minor product | – | – | – | – | – | t1/2 of HNO release [2]: 121 milliseconds (ms)
4 | CC(=O)OC1(N=O)CCOCC1 [Compound 4, 4-Nitrosotetrahydro-2H-pyran-4-yl acetate] | – | 13 h | 0.00089 min⁻¹ | 22% | 0.011 min⁻¹ | 65 min | half-life at 30 mM ([3]; 1:1 MeOH:0.1 N NaOH): 0.2 h; k (min^−1) in 1:1 MeOH : 0.1 N NaOH ([3]; 1:1 MeOH:0.1 N NaOH): 0.057 min⁻¹
5 | CC(C)(C)C(=O)OC1(N=O)CCOCC1 [Compound 5, 4-Nitrosotetrahydro-2H-pyran-4-yl pivalate] | – | 31.7 h | 0.00036 min⁻¹ | – | 0.007 min⁻¹ | 99 min | half-life at 30 mM ([3]; 1:1 MeOH:0.1 N NaOH): 31.2 h; k (min^−1) in 1:1 MeOH : 0.1 N NaOH ([3]; 1:1 MeOH:0.1 N NaOH): 0.00037 min⁻¹
6 | O=NC1(OC(=O)C(Cl)(Cl)Cl)CCOCC1 [Compound 6, 4-Nitrosotetrahydro-2H-pyran-4-yl 2,2,2-trichloroacetate] | – | 0.833 h | 0.014 min⁻¹ | 19% | 0.173 min⁻¹ | 4 min | Products, GAPDH tryptic peptide I144-K160 (GAPDH [6]): Internal disulfide; RSSR; Products, GAPDH tryptic peptide V233-R246 (GAPDH [6]): Sulfinamide; RSONH2; also recorded: Sulfinic acid; RSOOH; t1/2 (min) in 1:1 MeOH : 0.1 N NaOH ([3]; 1:1 MeOH:0.1 N NaOH): decompose immediately and Fast; decomposition rate constant k with PLE [7]: 0.087 min⁻¹; platelet activation inhibition ([8]; 1 μM): lower activity; inhibition of expression of the activated marker (CD62P) ([8]; 10 μM, PRP incubated with ADP (2 μM)): 83%; platelet activation inhibition ([8]; 100, 75, 50, and 10 μM): potent and similar effect; inhibition of platelet aggregation ([9]; 10 μM, compared with positive control (PRP + ADP)): no effect; inhibition of platelet aggregation ([9]; 100 μM, 20 min incubation rt): Complete inhibition; inhibition of platelet aggregation ([9]; 50 and 75 μM): intermediate activities
7 | CC(Cl)(Cl)C(=O)OC1(N=O)CCOCC1 [Compound 7, 4-Nitrosotetrahydro-2H-pyran-4-yl 2,2-dichloropropanoate] | – | 2 h | 0.0058 min⁻¹ | 9% | 0.0578 min⁻¹ | 12 min | Products, GAPDH tryptic peptide I144-K160 (GAPDH [6]): Internal disulfide; RSSR; Products, GAPDH tryptic peptide V233-R246 (GAPDH [6]): Sulfinamide; RSONH2; also recorded: Sulfinic acid; RSOOH; t1/2 (min) in 1:1 MeOH : 0.1 N NaOH ([3]; 1:1 MeOH:0.1 N NaOH): decompose immediately and Fast; decomposition rate constant k with PLE [7]: 0.03 min⁻¹
